Measurements as given in ChEMBL document CHEMBL1151705, “Novel azalides derived from 16-membered macrolides. Part II: Isolation of the linear 9-formylcarboxylic acid and its sequential macrocyclization with an amino alcohol or an azidoamine” (2008).
Values after ≈ are worked out from the molar mass of the structure shown.

Experiments:
Assay type in all cases: functional
Staphylococcus aureus [1] = experiment: Antimicrobial activity against drug-susceptible Staphylococcus aureus 209P JC-1 after 20 hrs by agar dilution method; conditions: Staphylococcus aureus, 209P, 20 h; read-out: MIC
Outline: (§1)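 Agar dilution MIC. S. aureus seed culture was grown in sensitivity test broth. Cell suspension (about 10⁶ CFU/ml) was inoculated onto sensitivity disk agar with 5% horse blood and incubated at 37 °C for 20 h. MIC was the lowest drug concentration that prevented visible growth.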

Streptococcus pneumoniae [2] = experiment: Antimicrobial activity against Streptococcus pneumoniae 5 constitutively expressing ermB/mefA after 20 hrs by agar dilution method; conditions: Streptococcus pneumoniae, 20 h; read-out: MIC
Outline: (§2)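 Streptococci, H. influenzae and M. catarrhalis were precultured on blood agar plates. Suspensions of about 10⁶ CFU/ml were inoculated onto sensitivity disk agar supplemented with 5% horse blood and incubated at 37 °C for 20 h. MIC was read as the lowest drug concentration with no visible growth.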

Staphylococcus aureus [3] = experiment: Antimicrobial activity against Staphylococcus aureus 6 expressing inducible ermB after 20 hrs by agar dilution method; outline: as §1
Streptococcus pyogenes [4] = experiment: Antimicrobial activity against Streptococcus pyogenes 3 expressing mefA after 20 hrs by agar dilution method; conditions: Streptococcus pyogenes, 20 h; read-out: MIC; outline: as §2
Moraxella catarrhalis [5] = experiment: Antimicrobial activity against drug-susceptible Moraxella catarrhalis 1 after 20 hrs by agar dilution method; conditions: Moraxella catarrhalis, 20 h; read-out: MIC; outline: as §2
Streptococcus pneumoniae [6] = experiment: Antimicrobial activity against drug-susceptible Streptococcus pneumoniae 2 after 20 hrs by agar dilution method; conditions: Streptococcus pneumoniae, 20 h; read-out: MIC; outline: as §2
Streptococcus pneumoniae [7] = experiment: Antimicrobial activity against Streptococcus pneumoniae 8 expressing inducible ermB after 20 hrs by agar dilution method; conditions: Streptococcus pneumoniae, 20 h; read-out: MIC; outline: as §2
Streptococcus pneumoniae [8] = experiment: Antimicrobial activity against drug-susceptible Streptococcus pneumoniae DP1 Type1 after 20 hrs by agar dilution method; conditions: Streptococcus pneumoniae, 20 h; read-out: MIC; outline: as §2
Streptococcus pneumoniae [9] = experiment: Antimicrobial activity against Streptococcus pneumoniae 7 expressing inducible ermB after 20 hrs by agar dilution method; conditions: Streptococcus pneumoniae, 20 h; read-out: MIC; outline: as §2
Haemophilus influenzae [10] = experiment: Antimicrobial activity against drug-susceptible Haemophilus influenzae 2 after 20 hrs by agar dilution method; conditions: Haemophilus influenzae, 20 h; read-out: MIC; outline: as §2
Streptococcus pneumoniae [11] = experiment: Antimicrobial activity against Streptococcus pneumoniae 10 expressing mefA after 20 hrs by agar dilution method; conditions: Streptococcus pneumoniae, 20 h; read-out: MIC; outline: as §2
Haemophilus influenzae [12] = experiment: Antimicrobial activity against drug-susceptible Haemophilus influenzae 1 after 20 hrs by agar dilution method; conditions: Haemophilus influenzae, 20 h; read-out: MIC; outline: as §2
Haemophilus influenzae [13] = experiment: Antimicrobial activity against drug-susceptible Haemophilus influenzae 3 after 20 hrs by agar dilution method; conditions: Haemophilus influenzae, 20 h; read-out: MIC; outline: as §2
Staphylococcus aureus [14] = experiment: Antimicrobial activity against drug-susceptible Staphylococcus aureus 2 after 20 hrs by agar dilution method; conditions: Staphylococcus aureus, 20 h; read-out: MIC; outline: as §1
Staphylococcus aureus [15] = experiment: Antimicrobial activity against Staphylococcus aureus 4 constitutively expressing ermA after 20 hrs by agar dilution method; outline: as §1
Streptococcus pyogenes [16] = experiment: Antimicrobial activity against Streptococcus pyogenes 2 constitutively expressing ermB after 20 hrs by agar dilution method; outline: as §2
Staphylococcus aureus [17] = experiment: Antimicrobial activity against drug-susceptible Staphylococcus aureus 3 after 20 hrs by agar dilution method; conditions: Staphylococcus aureus, 20 h; read-out: MIC; outline: as §1
Haemophilus influenzae [18] = experiment: Antimicrobial activity against drug-susceptible Haemophilus influenzae 4 after 20 hrs by agar dilution method; conditions: Haemophilus influenzae, 20 h; read-out: MIC; outline: as §2
Streptococcus pneumoniae [19] = experiment: Antimicrobial activity against Streptococcus pneumoniae 9 expressing mefA after 20 hrs by agar dilution method; conditions: Streptococcus pneumoniae, 20 h; read-out: MIC; outline: as §2
Staphylococcus aureus [20] = experiment: Antimicrobial activity against Staphylococcus aureus 5 expressing inducible ermB after 20 hrs by agar dilution method; conditions: Staphylococcus aureus, 20 h; read-out: MIC; outline: as §1
Streptococcus pyogenes [21] = experiment: Antimicrobial activity against drug-susceptible Streptococcus pyogenes 1 after 20 hrs by agar dilution method; conditions: Streptococcus pyogenes, 20 h; read-out: MIC; outline: as §2
Moraxella catarrhalis [22] = experiment: Antimicrobial activity against drug-susceptible Moraxella catarrhalis 2 after 20 hrs by agar dilution method; conditions: Moraxella catarrhalis, 20 h; read-out: MIC; outline: as §2
Streptococcus pneumoniae [23] = experiment: Antimicrobial activity against Streptococcus pneumoniae 6 constitutively expressing ermB after 20 hrs by agar dilution method; conditions: Streptococcus pneumoniae, 20 h; read-out: MIC; outline: as §2

SMILES	MIC (Staphylococcus aureus [1]) [µg/mL]	MIC (Streptococcus pneumoniae [2]) [µg/mL]	MIC (Staphylococcus aureus [3]) [µg/mL]	MIC (Streptococcus pyogenes [4]) [µg/mL]	MIC (Moraxella catarrhalis [5]) [µg/mL]	MIC (Streptococcus pneumoniae [6]) [µg/mL]	MIC (Streptococcus pneumoniae [7]) [µg/mL]	MIC (Streptococcus pneumoniae [8]) [µg/mL]	MIC (Streptococcus pneumoniae [9]) [µg/mL]	MIC (Haemophilus influenzae [10]) [µg/mL]	MIC (Streptococcus pneumoniae [11]) [µg/mL]	MIC (Haemophilus influenzae [12]) [µg/mL]	MIC (Haemophilus influenzae [13]) [µg/mL]	MIC (Staphylococcus aureus [14]) [µg/mL]	MIC (Staphylococcus aureus [15]) [µg/mL]	MIC (Streptococcus pyogenes [16]) [µg/mL]	MIC (Staphylococcus aureus [17]) [µg/mL]	MIC (Haemophilus influenzae [18]) [µg/mL]	MIC (Streptococcus pneumoniae [19]) [µg/mL]	MIC (Staphylococcus aureus [20]) [µg/mL]	also measured
CCOC(=O)[C@H]1[C@H](C)O[C@@H](O[C@H]2[C@H](N(C)C)[C@@H](O)[C@H](O[C@H]3[C@@H](CC=O)C[C@@H](C)[C@@H](OC(C)=O)CN(CCCCc4ccccc4)CCC[C@@H](C)OC(=O)C[C@@H](OC(=O)CC)[C@@H]3OC)O[C@@H]2C)C[C@@]1(C)OC(C)=O	0.5 (≈ 0.483 µM)	> 128	2 (≈ 1.93 µM)	1 (≈ 0.966 µM)	1 (≈ 0.966 µM)	0.25 (≈ 0.241 µM)	4 (≈ 3.86 µM)	0.25 (≈ 0.241 µM)	4 (≈ 3.86 µM)	4 (≈ 3.86 µM)	0.13 (≈ 0.126 µM)	> 128	> 128	2 (≈ 1.93 µM)	> 128	> 128	1 (≈ 0.966 µM)	> 128	0.25 (≈ 0.241 µM)	1 (≈ 0.966 µM)	MIC (Streptococcus pyogenes [21]): 0.25 µg/mL (≈ 0.241 µM); MIC (Moraxella catarrhalis [22]): 2 µg/mL (≈ 1.93 µM); MIC (Streptococcus pneumoniae [23]): > 128 µg/mL
CCC(=O)O[C@@H]1CC(=O)O[C@H](C)C/C=C/C=C/[C@H](OC(C)=O)[C@H](C)C[C@H](CC=O)[C@H](O[C@@H]2O[C@H](C)[C@@H](O[C@H]3C[C@@](C)(OC(C)=O)[C@@H](OC(=O)CC)[C@H](C)O3)[C@H](N(C)C)[C@H]2O)[C@H]1OC [MIOCAMYCIN]	0.5 (≈ 0.557 µM)	> 128	1 (≈ 1.11 µM)	0.5 (≈ 0.557 µM)	1 (≈ 1.11 µM)	0.5 (≈ 0.557 µM)	128 (≈ 143 µM)	0.25 (≈ 0.278 µM)	64 (≈ 71.3 µM)	2 (≈ 2.23 µM)	0.5 (≈ 0.557 µM)	64 (≈ 71.3 µM)	32 (≈ 35.6 µM)	1 (≈ 1.11 µM)	> 128	> 128	0.5 (≈ 0.557 µM)	16 (≈ 17.8 µM)	0.5 (≈ 0.557 µM)	0.5 (≈ 0.557 µM)	MIC (Streptococcus pyogenes [21]): 0.25 µg/mL (≈ 0.278 µM); MIC (Moraxella catarrhalis [22]): 2 µg/mL (≈ 2.23 µM); MIC (Streptococcus pneumoniae [23]): > 128 µg/mL
CCOC(=O)[C@H]1[C@H](C)O[C@@H](O[C@H]2[C@H](N(C)C)[C@@H](O)[C@H](O[C@H]3[C@@H](CC=O)C[C@@H](C)[C@@H](O)CN(CCCc4ccnc5ccccc45)CC[C@@H](C)OC(=O)C[C@@H](OC(=O)CC)[C@@H]3OC)O[C@@H]2C)C[C@@]1(C)OC(C)=O	0.13 (≈ 0.128 µM)	> 128	0.25 (≈ 0.246 µM)	0.13 (≈ 0.128 µM)	0.25 (≈ 0.246 µM)	0.06 (≈ 0.059 µM)	8 (≈ 7.87 µM)	0.06 (≈ 0.059 µM)	4 (≈ 3.94 µM)	1 (≈ 0.984 µM)	0.13 (≈ 0.128 µM)	16 (≈ 15.7 µM)	8 (≈ 7.87 µM)	0.5 (≈ 0.492 µM)	> 128	> 128	0.25 (≈ 0.246 µM)	8 (≈ 7.87 µM)	0.13 (≈ 0.128 µM)	0.13 (≈ 0.128 µM)	MIC (Streptococcus pyogenes [21]): 0.06 µg/mL (≈ 0.059 µM); MIC (Moraxella catarrhalis [22]): 0.25 µg/mL (≈ 0.246 µM); MIC (Streptococcus pneumoniae [23]): > 128 µg/mL
CCOC(=O)[C@H]1[C@H](C)O[C@@H](O[C@H]2[C@H](N(C)C)[C@@H](O)[C@H](O[C@H]3[C@@H](CC=O)C[C@@H](C)[C@@H](OC(C)=O)CN(CCCCc4ccccc4)CCCOC(=O)C[C@@H](OC(=O)CC)[C@@H]3OC)O[C@@H]2C)C[C@@]1(C)OC(C)=O	0.5 (≈ 0.496 µM)	> 128	1 (≈ 0.993 µM)	0.25 (≈ 0.248 µM)	0.25 (≈ 0.248 µM)	0.25 (≈ 0.248 µM)	32 (≈ 31.8 µM)	0.25 (≈ 0.248 µM)	8 (≈ 7.94 µM)	2 (≈ 1.99 µM)	0.25 (≈ 0.248 µM)	> 128	4 (≈ 3.97 µM)	1 (≈ 0.993 µM)	> 128	> 128	0.5 (≈ 0.496 µM)	8 (≈ 7.94 µM)	0.5 (≈ 0.496 µM)	0.5 (≈ 0.496 µM)	MIC (Streptococcus pyogenes [21]): 0.25 µg/mL (≈ 0.248 µM); MIC (Moraxella catarrhalis [22]): 0.5 µg/mL (≈ 0.496 µM)
